In ChEMBL document CHEMBL2440006, “Mastering tricyclic ring systems for desirable functional cannabinoid activity” (Eur J Med Chem, 2013):

Columns and labels:
Cannabinoid receptor 2 [1] = biological target: T1, Cannabinoid receptor 2 (Homo sapiens, UniProt P34972); assay: Displacement of [3H]-CP55940 from human CB2 receptor expressed in HEK293 cells after 1.5 hrs by microbeta liquid scintillation counting analysis; format: cell-based
Procedure, shortened: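 Membranes from rat brain homogenate (CB1) or HEK293 cells expressing human CB2. GF/B filtration, then scintillation counting. IC50 by three-parameter logistic fit, Ki by Cheng-Prusoff. Three experiments in triplicate.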

[2] = Selectivity ratio of Ki for rat CB1 receptor to Ki for human CB2 receptor
Cannabinoid receptor 1 = Cannabinoid receptor 1 (Rattus norvegicus, UniProt P20272); assay: Displacement of [3H]-CP55940 from CB1 receptor in rat brain homogenate after 1.5 hrs by microbeta liquid scintillation counting analysis; format: tissue-based
Chain of Cannabinoid receptor 1 (P20272 whole entry): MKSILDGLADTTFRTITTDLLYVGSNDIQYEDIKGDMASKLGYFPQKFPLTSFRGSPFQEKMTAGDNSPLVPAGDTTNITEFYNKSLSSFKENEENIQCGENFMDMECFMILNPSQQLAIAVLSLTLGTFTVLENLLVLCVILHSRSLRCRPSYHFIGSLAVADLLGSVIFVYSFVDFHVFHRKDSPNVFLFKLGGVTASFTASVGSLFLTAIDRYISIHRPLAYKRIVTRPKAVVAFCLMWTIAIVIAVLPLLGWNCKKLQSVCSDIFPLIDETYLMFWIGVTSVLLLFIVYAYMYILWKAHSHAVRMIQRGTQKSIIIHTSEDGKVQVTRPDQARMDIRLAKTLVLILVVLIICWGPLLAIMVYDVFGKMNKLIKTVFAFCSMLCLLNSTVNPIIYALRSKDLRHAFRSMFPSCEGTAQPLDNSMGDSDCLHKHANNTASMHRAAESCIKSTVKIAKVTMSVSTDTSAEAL
Procedure, shortened: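 Membranes from rat brain homogenate (CB1) or HEK293 cells expressing human CB2. […] GF/B filtration, then scintillation counting. […] IC50 by three-parameter logistic fit, Ki by Cheng-Prusoff. Three experiments in triplicate.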

Cannabinoid receptor 2 [3] = biological target: T1, Cannabinoid receptor 2; assay: Induction of human CB2 receptor internalization expressed in HEK293 cells at 10 uM relative to CP55940; format: cell-based
Procedure, shortened: (§1)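 Cells stably expressing human CB1 or human CB2 receptors, exposed to test compound alone. […] Mean of two determinations.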

[4] = biological target: Cannabinoid receptor 1 (Homo sapiens) (UniProt P21554); assay: Induction of human CB1 receptor internalization expressed in HEK293 cells at 10 uM relative to CP55940; format: cell-based; procedure, shortened: as §1
Chain of Cannabinoid receptor 1 (Homo sapiens) (P21554 whole entry): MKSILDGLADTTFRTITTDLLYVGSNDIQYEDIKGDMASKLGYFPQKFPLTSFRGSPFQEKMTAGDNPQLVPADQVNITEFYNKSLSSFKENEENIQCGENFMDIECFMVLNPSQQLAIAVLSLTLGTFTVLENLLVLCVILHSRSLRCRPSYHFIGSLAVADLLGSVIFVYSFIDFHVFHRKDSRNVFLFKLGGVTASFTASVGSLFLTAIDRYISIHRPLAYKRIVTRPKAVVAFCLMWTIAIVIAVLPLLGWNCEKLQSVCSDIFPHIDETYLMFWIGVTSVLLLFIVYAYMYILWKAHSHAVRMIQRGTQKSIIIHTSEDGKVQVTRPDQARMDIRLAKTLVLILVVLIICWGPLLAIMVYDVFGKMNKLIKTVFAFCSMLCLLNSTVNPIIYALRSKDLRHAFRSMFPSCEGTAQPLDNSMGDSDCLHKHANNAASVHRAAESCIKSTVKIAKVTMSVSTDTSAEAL

T1 sequence (P34972 whole entry): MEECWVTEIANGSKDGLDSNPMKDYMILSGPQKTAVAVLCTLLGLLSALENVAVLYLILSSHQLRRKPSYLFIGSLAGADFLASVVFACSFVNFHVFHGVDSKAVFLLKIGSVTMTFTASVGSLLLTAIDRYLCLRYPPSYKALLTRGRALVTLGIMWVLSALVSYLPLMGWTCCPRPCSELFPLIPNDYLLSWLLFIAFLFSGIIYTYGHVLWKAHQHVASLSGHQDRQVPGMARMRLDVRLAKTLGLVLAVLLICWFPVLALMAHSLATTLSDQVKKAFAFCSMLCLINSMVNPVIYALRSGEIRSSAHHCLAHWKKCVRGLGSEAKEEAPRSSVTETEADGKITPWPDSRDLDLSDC

| Compound | Ki (Cannabinoid receptor 2 [1]; read-out: Ki) [nM] | Ratio Ki [2] | Ki (Cannabinoid receptor 1; read-out: Ki) [nM] | Ki (Cannabinoid receptor 2 [1]; hek293) | Ki (Cannabinoid receptor 1) | Activity (Cannabinoid receptor 2 [3]) [%] | Activity [4] [%] |
| --- | --- | --- | --- | --- | --- | --- | --- |
| CCCCCn1c2ccccc2c2cc(CN3CCN(C)CC3)ccc21 | 740 | 0.33 | 244 |  |  |  |  |
| O=C(c1ccc2c(c1)c1ccccc1n2Cc1ccccn1)N1CCCCC1 | 215 | 1.87 | 403 |  |  |  |  |
| CCCCCCCn1c2ccccc2c2cc(C(=O)N3CCCCC3)ccc21 | 827 | 1.14 | 943 |  |  |  |  |
| CCOC(=O)CCn1c2ccccc2c2cc(C(=O)N3CCCCC3)ccc21 | 1310 | 3.79 | 4980 |  |  |  |  |
| CCCCCn1c2ccccc2c2cc(C(=O)N3CC[N+](C)(C)CC3)ccc21.[I-] |  |  |  | Not Active | Not Active |  |  |
| CCCCCn1c2ccccc2c2cc(C(=O)NN3CCCCC3)ncc21 | 171 | 2.07 | 354 |  |  |  |  |
| CCCCCn1c2ccccc2c2cc(C(=O)OCc3ccncc3)ccc21 | 1390 | 0.08 | 108 |  |  |  |  |
| O=C(OCCCn1c2ccccc2c2cc(C(=O)N3CCCCC3)ccc21)N1CCS(=O)(=O)CC1 | 73 | 30.9 | 2260 |  |  | 27.9 | 65.6 |
| O=C(c1ccc2c(c1)c1ccccc1n2CCCl)N1CCCCC1 | 519 | 4.55 | 2360 |  |  |  |  |
| COCCCn1c2ccccc2c2cc(C(=O)N3CCCCC3)ccc21 | 83 | 8.88 | 1440 |  |  | 68.1 | 63.2 |
| CCCCCn1c2ccccc2c2cc(C(=O)N3CCNCC3)ccc21 |  | 0.1 |  |  |  |  |  |
| CC(C)(C)OC(=O)NCCCn1c2ccccc2c2cc(C(=O)N3CCCCC3)ccc21 | 2690 |  |  |  | Not Active |  |  |
| CCCCCn1c2ccccc2c2cc(C(=O)NCCc3ccc(Cl)cc3)ccc21 |  |  |  |  | Not Active |  |  |
| CCCCCn1c2ccccc2c2cc(C(=S)N3CCCCC3)ccc21 | 49.6 | 0.82 | 40.6 |  |  | 63 | 124 |
| O=C(c1ccc2c(c1)c1ccccc1n2Cc1cccnc1)N1CCCCC1 | 600 | 1.71 | 1020 |  |  |  |  |
| CCCCCCn1c2ccccc2c2cc(C(=O)N3CCCCC3)ccc21 | 96 | 2.51 | 241 |  |  | 77 | 122 |
| NCCCn1c2ccccc2c2cc(C(=O)N3CCCCC3)ccc21 |  |  |  | Not Active | Not Active |  |  |
| CCOC(=O)CCn1c2ccccc2c2cc(C(=O)N3CCS(=O)(=O)CC3)ccc21 |  |  |  | Not Active | Not Active |  |  |
| O=C(c1ccc2c(c1)c1ccccc1n2Cc1ccncc1)N1CCCCC1 | 91 | 4.32 | 393 |  |  | 66.3 | 74.9 |
| O=C(c1ccc2c(c1)c1ccccc1n2CCCN1CCS(=O)(=O)CC1)N1CCCCC1 | 249 | 9.54 | 2380 |  |  |  |  |
| CCCCCn1c2ccccc2c2cc(C(=O)N3CCN(C)CC3)ccc21 | 35.4 | 3.47 | 123 |  |  | 43.9 | 84.7 |
| CCCCCn1c2ccccc2c2cc(C(=O)N3CCCCC3)ncc21 | 35.3 | 3.86 | 136 |  |  | 101 | 128 |
| CCCCCn1c2ccccc2c2cc(C(=O)NN3CCCCC3)ccc21 | 1610 |  |  |  | Not Active |  |  |
| CCOC(=O)CCn1c2ccccc2c2cc(C(=O)N3CCN(C)CC3)ccc21 | 3380 |  |  |  | Not Active |  |  |

| Compound | Ki (Cannabinoid receptor 2 [1]; read-out: Ki) [nM] | Ratio Ki [2] | Ki (Cannabinoid receptor 1; read-out: Ki) [nM] | Ki (Cannabinoid receptor 2 [1]; hek293) | Ki (Cannabinoid receptor 1) | Activity (Cannabinoid receptor 2 [3]) [%] | Activity [4] [%] |
| --- | --- | --- | --- | --- | --- | --- | --- |
| CCCCCn1c2ccccc2c2cc(C(=O)CN3CCS(=O)(=O)CC3)ccc21 | 502 | 1.34 | 675 |  |  |  |  |
| CCCCCn1c2ccccc2c2cc(C(=O)OCC)ncc21 | 1370 | 1.36 | 1860 |  |  |  |  |
| CCCCCn1c2ccccc2c2cc(C(=O)NCC3CCNCC3)ccc21 |  |  |  | Not Active | Not Active |  |  |
| O=C(c1ccc2c(c1)c1ccccc1n2CC1CCOCC1)N1CCCCC1 | 20 | 0.98 | 19.5 |  |  | 86.2 | 142 |
| CCCCCn1c2ccccc2c2cc(C(=O)CN3CCN(C)CC3)ccc21 | 398 | 3.78 | 1500 |  |  |  |  |
| CCCn1c2ccccc2c2cc(C(=O)N3CCCCC3)ccc21 | 521 | 1.15 | 600 |  |  |  |  |
| CCCCn1c2ccccc2c2cc(C(=O)N3CCCCC3)ccc21 | 264 | 0.24 | 63 |  |  | 67.9 | 84.8 |
| CCCCCn1c2ccccc2c2cc(C(=O)CN3CCCCC3)ccc21 | 1090 | 3.05 | 3330 |  |  | 103 | -20.4 |
| O=C(c1ccc2c(c1)c1ccccc1n2CCCN1CCCCC1)N1CCCCC1 | 2170 |  |  |  | Not Active |  |  |
| O=C(c1ccc2c(c1)c1ccccc1n2CCCCl)N1CCCCC1 | 88 | 1.4 | 124 |  |  | 111 | 106 |
| CC(C)(C)OC(=O)NCCCn1c2ccccc2c2cc(C(=O)N3CCS(=O)(=O)CC3)ccc21 |  |  |  | Not Active | Not Active |  |  |
| CCCCCn1c2ccccc2c2cc(C(=O)N3CCS(=O)(=O)CC3)ccc21 | 225 | 1.96 | 440 |  |  | 91.5 | 23.9 |
| O=C(c1ccc2[nH]c3ccccc3c2c1)N1CCCCC1 |  |  |  | Not Active | Not Active |  |  |
| CCCCCn1c2ccccc2c2cc(C(=O)OCc3ccccn3)ccc21 | 1930 | 0.35 | 679 |  |  |  |  |
| O=C(c1ccc2c(c1)c1ccccc1n2CCN1CCCCC1)N1CCCCC1 |  |  |  | Not Active | Not Active |  |  |
| CCCCCn1c2ccccc2c2cc(C#N)ccc21 |  |  |  | Not Active | Not Active |  |  |
| CCCCCn1c2ccccc2c2cc(CN3CCCCC3)ccc21 | 370 | 0.33 | 122 |  |  | 79.6 | -11.1 |
| CCCCCn1c2ccccc2c2cc(C(=O)N(CC)CC)ccc21 | 51.8 | 2.03 | 105 |  |  | 53.1 | 102 |
| CCCCCn1c2ccccc2c2cc(C(=O)N3CCOCC3)ccc21 | 84.5 | 0.71 | 60 |  |  | 78.7 | 115 |
| CN(C)CCCn1c2ccccc2c2cc(C(=O)N3CCCCC3)ccc21 | 403 | 5.92 | 2390 |  |  |  |  |
| CCCCCn1c2ccccc2c2cc(C(=O)NC34CC5CC(CC(C5)C3)C4)ccc21 | 288 | 5.03 | 1450 |  |  |  |  |
| COC(=O)CCCn1c2ccccc2c2cc(C(=O)N3CCCCC3)ccc21 | 208 | 8.88 | 1850 |  |  | 37.3 | 9.4 |
| CCCCCn1c2ccccc2c2cc(CN3CCNCC3)ccc21 |  |  |  | Not Active | Not Active |  |  |
